Results as given in ChEMBL document CHEMBL1157491, “Pyrazolopyridines as a novel structural class of potent and selective PDE4 inhibitors” (Bioorg Med Chem Lett, 2008).

Tests used:
[1] = Selectivity for human PDE4B over PDE3
[2] = Inhibition of PDE3
Summary of the method: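 Inhibition of PDE3 isolated from bovine aorta, measured as loss of catalytic activity by scintillation proximity assay (SPA).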

[3] = target: 3',5'-cyclic-AMP phosphodiesterase 4B (Homo sapiens, UniProt Q07343); assay: Inhibition of human PDE4B in Sf9 cells; format: cell-based
Summary of the method: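 Catalytic activity of human recombinant PDE4B enzyme was measured by scintillation proximity assay (SPA).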

[4] = Inhibition of PDE5
Summary of the method: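 Inhibition of human recombinant PDE5 catalytic activity, measured by scintillation proximity assay.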

[5] = Selectivity for human PDE4B over PDE5
[6] = tested on: PBMC; assay: Inhibition of TNF alpha production in human PBMC cells by ELISA; format: functional, cell-based
Summary of the method: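 PBMCs were isolated from heparinised human blood by centrifugation on histopaque (1000g, 30 min), washed, and resuspended at 5 × 10⁵ cells/ml in RPMI1640 with 10% foetal calf serum, 1% L-glutamine and 1% penicillin/streptomycin. Cells were preincubated with compound for 1 h at 37 °C, 5% CO₂, then stimulated with LPS (1 ng/ml final) for a further 20 h.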

[7] = Oral bioavailability in rat; format: ADME, organism-based; conditions: in vivo
[8] = Half life in po dosed rat; format: ADME, organism-based; conditions: in vivo

Sequence of 3',5'-cyclic-AMP phosphodiesterase 4B (Q07343 whole entry): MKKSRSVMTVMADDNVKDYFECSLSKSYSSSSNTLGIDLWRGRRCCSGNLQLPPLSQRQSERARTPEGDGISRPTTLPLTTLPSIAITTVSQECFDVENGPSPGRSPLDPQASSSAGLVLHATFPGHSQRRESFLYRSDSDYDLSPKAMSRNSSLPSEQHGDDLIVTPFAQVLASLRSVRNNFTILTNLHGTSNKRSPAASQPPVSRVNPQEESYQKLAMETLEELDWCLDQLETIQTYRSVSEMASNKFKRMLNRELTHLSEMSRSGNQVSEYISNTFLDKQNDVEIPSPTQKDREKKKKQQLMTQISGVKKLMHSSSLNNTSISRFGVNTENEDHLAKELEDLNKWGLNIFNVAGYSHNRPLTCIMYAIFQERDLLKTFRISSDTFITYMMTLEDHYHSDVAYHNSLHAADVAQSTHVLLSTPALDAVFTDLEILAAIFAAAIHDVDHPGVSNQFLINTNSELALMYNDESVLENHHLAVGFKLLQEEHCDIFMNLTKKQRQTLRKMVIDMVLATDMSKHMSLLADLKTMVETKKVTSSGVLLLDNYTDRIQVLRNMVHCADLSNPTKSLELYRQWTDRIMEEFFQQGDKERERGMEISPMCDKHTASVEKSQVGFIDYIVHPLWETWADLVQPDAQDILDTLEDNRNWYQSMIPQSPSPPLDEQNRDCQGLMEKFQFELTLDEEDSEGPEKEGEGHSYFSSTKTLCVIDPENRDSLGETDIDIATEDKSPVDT

SMILES | Selectivity ratio [1] | IC50 [3] [nM] | Selectivity ratio [5] | further results
CCn1ncc2c(NC3CCOCC3)c(C(=O)NC3CCCC3)cnc21 | > 100 | 50.1 | > 100 | pIC50 [2]: < 4.5; pIC50 [4]: < 4.7; IC50 [6]: 158 nM
CCOC(=O)c1cnc2c(cnn2CC)c1N1CCCC1 | – | 631 | – | –
CCn1ncc2c(NC3CCOCC3)c(C(=O)NCc3ccccc3)cnc21 | > 100 | – | > 100 | pIC50 [2]: < 4.5; bioavailability [7]: 35%; half-life [8]: 1.6 h; pIC50 [4]: 5.7; IC50 [6]: 20 nM
CCCn1ncc2c(NC3CCOCC3)c(C(=O)OCC)cnc21 | – | 100 | – | –
CCn1ncc2c(NC3CCOCC3)c(C(=O)NC3CC3)cnc21 | > 100 | 100 | > 100 | –
CCn1ncc2c(NC3CCOCC3)c(C(=O)Nc3ccc(F)cc3)cnc21 | > 100 | – | > 100 | pIC50 [2]: < 4.5; pIC50 [4]: < 4.7; IC50 [6]: 39.8 nM
CCCCNc1c(C(=O)OCC)cnc2c1cnn2CC [CARTAZOLATE] | – | 200 | – | –
CCOC(=O)c1cnc2c(cnn2CC)c1NC1CCOCC1 | – | 10 | – | –
CCC(CC)CNC(=O)c1cnc2c(cnn2CC)c1NC1CCOCC1 | > 100 | 20 | > 100 | pIC50 [2]: < 4.5; pIC50 [4]: 4.8; IC50 [6]: 79.4 nM
CCOC(=O)c1cnc2c(cnn2CC)c1NC(=O)c1ccccc1 | – | 2510 | – | –
CCOC(=O)c1cnc2c(cnn2C)c1NC1CCOCC1 | – | 251 | – | –
CCOC(=O)c1cnc2c(cnn2CC)c1NS(=O)(=O)c1ccccc1 | – | > 31600 | – | –
CCOC(=O)c1cnc2c(cnn2CC)c1NC1CCCC1 | – | 63.1 | – | –
CCOC(=O)c1cnc2c(cnn2Cc2ccccc2)c1NC1CCOCC1 | – | 3980 | – | –
CCOC(=O)c1cnc2c(cnn2-c2ccccc2)c1NC1CCOCC1 | – | 3160 | – | –
CCOC(=O)CCn1ncc2c(NC3CCOCC3)c(C(=O)OCC)cnc21 | – | 5010 | – | –
CCOC(=O)c1cnc2c(cnn2CC)c1NCc1ccc(F)cc1 | – | 316 | – | –
CCn1ncc2c(NC3CCOCC3)c(C(=O)NC3CCN(C(C)=O)CC3)cnc21 | > 100 | 126 | > 100 | –
CCn1ncc2c(NC3CCOCC3)c(C(N)=O)cnc21 | > 100 | 25.1 | > 100 | pIC50 [2]: < 4.5; pIC50 [4]: 4.8; IC50 [6]: 79.4 nM
CCOC(=O)c1cnc2c(cnn2C(C)C)c1NC1CCOCC1 | – | 200 | – | –
CCn1ncc2c(NC3CCOCC3)c(C(=O)N3CCCC3)cnc21 | > 100 | 158 | > 100 | –
CCn1ncc2c(NC3CCOCC3)c(C(=O)NCC3CCCCC3)cnc21 | > 100 | 7.94 | > 100 | pIC50 [2]: < 4.5; pIC50 [4]: 5.5; IC50 [6]: 63.1 nM
CCOC(=O)c1cnc2c(cnn2CC)c1Nc1ccccc1 | – | 158 | – | –
CCOC(=O)c1cnc2c(cnn2CC)c1NCC(C)C | – | 15.8 | – | –
CCOC(=O)c1cnc2c(cnn2CC)c1N(C)C1CCOCC1 | – | 251 | – | –
CCOC(=O)c1cnc2c(cnn2CCO)c1NC1CCOCC1 | – | 158 | – | –
CCn1ncc2c(NC3CCOCC3)c(C(=O)N(C)Cc3ccccc3)cnc21 | > 100 | 50.1 | > 100 | –
CCOC(=O)c1cnc2c(cnn2CC)c1Nc1ccc(OC)cc1 | – | 1000 | – | –
CCOC(=O)c1cnc2[nH]ncc2c1NC1CCOCC1 | – | 2000 | – | –
